From ChEMBL document CHEMBL6127097, “Structure-Guided Discovery of cis-Hexahydro-pyrido-oxazinones as Reversible, Drug-like Monoacylglycerol Lipase Inhibitors” (J Med Chem, 2024)
Active and inactive are the calls of the source.

Experiments:
CYP2C9 = CYP2C9 (Homo sapiens, UniProt P11712); assay: Inhibition of CYP2C9 (unknown origin) at 10 uM relative to control; format: ADME
[1] = Phototoxicity in mouse 3T3 cells; format: toxicity, cell-based; conditions: nih3t3
human P-gp = assay: Apparent permeability across apical to basolateral side in pig LLC-PK1 cells expressing human P-gp; format: ADME, cell-based, Sus scrofa
In short: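 LLC-PK1 porcine kidney cells transfected with human or mouse P-gp were grown as polarized monolayers on filter membranes. Compound was dosed to the apical side and receiver appearance followed over 3 h at 37 °C. A→B Papp was measured with the P-gp inhibitor zosuquidar present at 1 µM.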

[2] = Chemical stability at pH 10 incubated for 2 hrs; format: physicochemical; conditions: buffer, pH 10, 2 h
In short: (§1)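 Compound was held in aqueous buffer at the stated pH for 2 h at 37 °C.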

Monoglyceride lipase = target: T1, Monoglyceride lipase (Homo sapiens, UniProt Q99685); assay: Binding affinity to human MAGL assessed as equilibrium dissociation constant by SPR analysis
T1 sequence (Q99685 whole entry): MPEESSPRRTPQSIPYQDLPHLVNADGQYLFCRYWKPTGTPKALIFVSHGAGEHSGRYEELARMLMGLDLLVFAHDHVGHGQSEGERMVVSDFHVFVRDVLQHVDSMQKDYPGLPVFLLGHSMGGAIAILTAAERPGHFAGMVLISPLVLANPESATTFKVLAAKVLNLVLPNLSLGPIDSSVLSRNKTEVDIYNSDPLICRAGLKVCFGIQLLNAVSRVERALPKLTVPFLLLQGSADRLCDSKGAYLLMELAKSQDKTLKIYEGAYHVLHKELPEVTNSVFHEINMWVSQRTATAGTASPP
In short: (§2)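 Human or rat MAGL was immobilized by amine coupling without ethanolamine quenching. Runs were done at 18 °C in 10 mM HEPES, 150 mM NaCl, 0.05% P20, 50 µM EDTA, pH 7.4, with 1% DMSO. Single-cycle kinetics used five concentrations, top 1 µM in 2-fold steps, at 30 µL/min, giving kon, koff and Kd.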

[3] = Clearance in rat hepatocytes assessed per 10 million cells; format: ADME, cell-based, Hepatocyte
[4] = Drug concentration in mouse CSF at 3 mg/kg, ip measured after 4 hrs; format: ADME, organism-based, Cerebrospinal fluid; conditions: read-out: Ct
[5] = Drug concentration in mouse CSF at 30 mg/kg, ip measured after 2 hrs; format: ADME, organism-based, Cerebrospinal fluid; conditions: read-out: Ct
[6] = Chemical stability at pH 4 incubated for 2 hrs; format: physicochemical; conditions: buffer, pH 4, 2 h; in short: as §1
[7] = AUClast in Wistar rat at 10 mg/kg, ip measured upto 24 hrs by LC-MS/MS analysis; format: ADME, organism-based; conditions: in vivo
[8] = Plasma protein binding in mouse assessed as fraction unbound by equilibrium dialysis based LC-MS/MS method; format: ADME, cell-free
In short: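 Equilibrium dialysis across a 12–14 kDa cutoff membrane in a Teflon 96-well device. Pooled frozen plasma is adjusted to pH 7.4 and spiked at 1000 nM initial total, against Soerensen buffer pH 7.4. Incubation is 5 h at 37 °C, 5% CO2, with diazepam control in each well. %fu = 100 × buffer/matrix concentration after dialysis; recovery accepted at 80–120%.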

[9] = Cmax in Wistar rat at 10 mg/kg, ip measured upto 24 hrs by LC-MS/MS analysis; format: ADME, organism-based; conditions: in vivo
[10] = Ratio of drug concentration in Wistar rat CSF to plasma at 10 mg/kg, ip measured upto 7 hrs by LC-MS/MS analysis; format: ADME, organism-based
In short: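 Male Wistar rats, single dose. i.v. in NMP/0.9% NaCl 30:70; p.o. and i.p. in NMP/HPMC/diisooctyl sulfosuccinate 10:90; 3 per i.v./p.o. group, 6 i.p. K2EDTA plasma sampled 0.083–7 h, plus 24 h for i.v./p.o.; brain and CSF at 1, 2, 7 h (i.p. only). LC-MS/MS, noncompartmental analysis.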

Homo sapiens = organism: Homo sapiens; assay: Inhibition of serotonin transporter (unknown origin) at 10 uM relative to control
In short: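 Cerep panel of 50 off-targets, percent inhibition at 10 µM.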

[11] = target: Fatty acid amide hydrolase (Mus musculus) (UniProt O08914); assay: Inhibition of FAAH in mouse brain lysates at 10 uM by ABPP assay
Fatty acid amide hydrolase (Mus musculus), sequence (O08914 whole entry, looked up): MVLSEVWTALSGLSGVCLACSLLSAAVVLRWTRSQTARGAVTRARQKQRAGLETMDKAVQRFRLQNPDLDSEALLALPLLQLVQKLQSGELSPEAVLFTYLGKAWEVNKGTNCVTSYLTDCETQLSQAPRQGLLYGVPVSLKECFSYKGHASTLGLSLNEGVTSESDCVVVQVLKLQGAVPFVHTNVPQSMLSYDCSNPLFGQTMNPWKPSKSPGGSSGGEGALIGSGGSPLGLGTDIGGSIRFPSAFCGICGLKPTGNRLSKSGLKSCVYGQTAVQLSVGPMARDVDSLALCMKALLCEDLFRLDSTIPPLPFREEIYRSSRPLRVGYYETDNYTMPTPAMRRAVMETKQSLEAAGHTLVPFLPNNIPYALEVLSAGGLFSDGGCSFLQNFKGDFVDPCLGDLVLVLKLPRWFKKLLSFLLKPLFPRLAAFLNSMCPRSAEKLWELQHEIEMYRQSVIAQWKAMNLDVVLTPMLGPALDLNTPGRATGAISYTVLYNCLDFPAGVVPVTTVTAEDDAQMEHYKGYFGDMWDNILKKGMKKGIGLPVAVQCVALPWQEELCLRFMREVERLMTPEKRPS

Mus musculus [12] = organism: Mus musculus; assay: Inhibition of DAGL in mouse brain lysates at 10 uM by ABPP assay; format: subcellular
In short: (§3)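 Gel-based activity-based protein profiling of hydrolases, with the inhibitor at 10 µM.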

[13] = target: T2, Monoglyceride lipase (Homo sapiens) (UniProt Q99685); assay: Binding affinity to human MAGL assessed as dissociation rate constant by SPR analysis; in short: as §2
T2 sequence (whole entry): T1 sequence (Q99685 whole entry)

[14] = target: T3, Monoglyceride lipase (Mus musculus) (UniProt O35678); assay: In vivo receptor occupancy at MAGL receptor in mouse at 30 mg/kg, ip measured after 2 hrs; format: functional, organism-based
T3 sequence (whole entry): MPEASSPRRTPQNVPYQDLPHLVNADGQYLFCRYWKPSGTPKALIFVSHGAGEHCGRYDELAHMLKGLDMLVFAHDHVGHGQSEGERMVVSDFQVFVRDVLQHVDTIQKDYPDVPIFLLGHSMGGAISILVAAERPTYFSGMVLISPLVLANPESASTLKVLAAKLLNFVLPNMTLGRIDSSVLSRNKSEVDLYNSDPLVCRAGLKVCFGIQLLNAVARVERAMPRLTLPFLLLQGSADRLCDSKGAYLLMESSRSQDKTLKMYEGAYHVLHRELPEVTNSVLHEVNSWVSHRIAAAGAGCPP
In short: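 Mice dosed 30 mg/kg i.p. in NaCl/DMSO/TW80 (80/10/10). Brain proteome was prepared at set time points over 24 h and MAGL occupancy read by activity-based protein profiling.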

Mus musculus [15] = assay: Upregulation of brain 2-AG level in mouse at 30 mg/kg, ip measured after 2 hrs; format: functional, organism-based
In short: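 Mice dosed i.p. in NaCl/DMSO/TW80 (80/10/10): 3, 10 or 30 mg/kg with sacrifice at 4 h, or 30 mg/kg over a 24 h time course. Brain extract 2-AG and AA were measured by LC/MS.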

[16] = target: T4, Lysophosphatidylserine lipase ABHD12 (Mus musculus) (UniProt Q99LR1); assay: Inhibition of ABHD12 in mouse brain lysates at 10 uM by ABPP assay; format: subcellular; in short: as §3
T4 sequence (whole entry): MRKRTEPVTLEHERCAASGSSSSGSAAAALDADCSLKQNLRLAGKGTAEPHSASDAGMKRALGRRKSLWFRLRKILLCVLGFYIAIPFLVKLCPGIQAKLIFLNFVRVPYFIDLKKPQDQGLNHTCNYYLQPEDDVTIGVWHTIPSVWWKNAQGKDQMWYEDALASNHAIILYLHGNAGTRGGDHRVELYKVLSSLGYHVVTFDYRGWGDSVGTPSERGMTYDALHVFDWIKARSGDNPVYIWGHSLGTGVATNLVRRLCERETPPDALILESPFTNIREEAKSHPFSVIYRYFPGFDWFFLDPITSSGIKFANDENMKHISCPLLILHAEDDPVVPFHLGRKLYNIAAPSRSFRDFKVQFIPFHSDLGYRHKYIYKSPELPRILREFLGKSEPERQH

[17] = target: T2, Monoglyceride lipase (Homo sapiens); assay: Binding affinity to human MAGL assessed as association rate constant by SPR analysis; in short: as §2
[18] = target: T3, Monoglyceride lipase (Mus musculus); assay: In vivo receptor occupancy at MAGL receptor in mouse at 10 mg/kg, ip measured after 4 hrs; format: functional, organism-based

CYP2C9, sequence (P11712 whole entry): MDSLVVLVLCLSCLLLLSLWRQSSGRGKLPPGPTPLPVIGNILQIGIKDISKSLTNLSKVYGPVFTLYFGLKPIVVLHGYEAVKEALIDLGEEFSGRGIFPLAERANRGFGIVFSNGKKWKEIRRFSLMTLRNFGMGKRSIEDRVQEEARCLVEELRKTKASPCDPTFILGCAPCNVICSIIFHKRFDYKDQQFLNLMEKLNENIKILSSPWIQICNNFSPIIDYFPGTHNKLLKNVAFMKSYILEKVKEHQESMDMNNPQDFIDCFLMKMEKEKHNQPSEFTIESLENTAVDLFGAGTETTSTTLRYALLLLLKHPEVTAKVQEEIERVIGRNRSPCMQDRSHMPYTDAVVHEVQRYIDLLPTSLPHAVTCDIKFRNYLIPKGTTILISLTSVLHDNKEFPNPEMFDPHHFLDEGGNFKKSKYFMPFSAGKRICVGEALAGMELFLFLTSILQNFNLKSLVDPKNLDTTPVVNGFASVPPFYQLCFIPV

O=C1CO[C@H]2CCN(C(=O)N3CCC(Cc4ccc(C(F)(F)F)cc4)CC3)C[C@H]2N1 [listing 1 of 2 here]
inhibition at 10 µM (CYP2C9): 3%
Activity [1]: Non-Toxic
Papp A→B (human P-gp): 17.6 ×10⁻⁶ cm/s
Stability [2]: Stable
Kd (Monoglyceride lipase): 45 nM
hepatocyte CLint [3]: 4 µL/min/10^7 cells
concentration at 4 h [4]: 31.2 nM
concentration at 2 h [5]: 689 nM
Stability [6]: Stable
AUC(0-t) at 24 h [7]: 40200 ng·h/mL
fraction unbound [8]: 0.047
Cmax [9]: 12200 ng/mL
Kp at 7 h [10]: 0.017

O=C1CO[C@H]2CCN(C(=O)N3CCC(Cc4ccc(C(F)(F)F)cc4)CC3)C[C@H]2N1 [listing 2 of 2 here]
inhibition (Homo sapiens): 57%
inhibition [11]: inactive
inhibition (Mus musculus [12]): inactive
K [13]: 7.5 10^-3/s
Activity [14]: 96%
Activity (Mus musculus [15]): Active
inhibition [16]: inactive
K [17]: 2.5 10^5/M/s
Activity [18]: 79%
